In data set [1] the test system is Mus musculus. Description: Hepatotoxicity in BALB/c mouse assessed as increase in liver ALT level at 35 mg/kg, ip after 72 hrs. Conditions: in vivo.
Data set [2] relates to Mus musculus. Described as above. Conditions: in vivo. The source holds these as a separate data set.
The test system of data set [3] is Mus musculus. Nature of the data set: Reduction of PTEN mRNA level in BALB/c mouse liver at 60 mg/kg, ip after 72 hrs. Format: functional, organism-based. Set-up: dose 60 mg/kg.
Data set [4] has as its system Mus musculus. Nature of the data set: Hepatotoxicity in BALB/c mouse assessed as increase in liver ALT level at 35 mg/kg, ip after 72 hrs. The data set is classed as toxicity, organism-based. Also on record: dose 35 mg/kg, route intraperitoneal. Conditions: in vivo. An outline of the steps: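 Single ip injection of 35 mg/kg ASO into male Balb/c mice, 6 weeks old, n = 4 per group, saline control; sacrificed 72 h after dosing and ALT recorded; ANOVA with Tukey's post hoc test.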

In data set [5] the test system is Mus musculus. Description: Reduction of PTEN mRNA level in BALB/c mouse liver at 37 mg/kg, ip after 72 hrs. The data set is classed as functional, organism-based. Set-up: dose 37 mg/kg.

Structures are written as SMILES. Calls of active or inactive are those of the source. The calls are words filed in the database; no cut-off is given here.

Turning to `Cc1cn([C@@H]2O[C@@]3(COP(O)(=S)O[C@@H]4[C@@H](OP(O)(=S)OC[C@H]5O[C@@H](n6cc(C)c(=O)[nH]c6=O)[C@H](O)[C@@H]5OP(O)(=S)OC[C@H]5O[C@@H](n6cnc7c(=O)[nH]c(N)nc76)[C@H](O)[C@@H]5OP(O)(=S)OC[C@H]5O[C@@H](n6cnc7c(=O)[nH]c(N)nc76)[C@H](O)[C@@H]5OP(O)(=S)OC[C@H]5O[C@@H](n6ccc(N)nc6=O)[C@H](O)[C@@H]5OP(O)(=S)OC[C@H]5O[C@@H](n6cc(C)c(=O)[nH]c6=O)[C@H](O)[C@@H]5OP(O)(=S)OC[C@H]5O[C@@H](n6cnc7c(=O)[nH]c(N)nc76)[C@H](O)[C@@H]5OP(O)(=S)OC[C@H]5O[C@@H](n6ccc(N)nc6=O)[C@H](O)[C@@H]5OP(O)(=S)OC[C@H]5O[C@@H](n6cnc7c(N)ncnc76)[C@H](O)[C@@H]5OP(O)(=S)OC[C@H]5O[C@@H](n6cnc7c(=O)[nH]c(N)nc76)[C@H](O)[C@@H]5OP(O)(=S)OC[C@@]56CO[C@@H]([C@H](n7cc(C)c(N)nc7=O)O5)[C@@H]6OP(O)(=S)OC[C@@]56CO[C@@H]([C@H](n7cc(C)c(=O)[nH]c7=O)O5)[C@@H]6O)O[C@@H](n5cnc6c(N)ncnc65)[C@@H]4O)CO[C@@H]2[C@@H]3OP(O)(=S)OC[C@@]23CO[C@@H]([C@H](n4cc(C)c(=O)[nH]c4=O)O2)[C@@H]3O)c(=O)nc1N` (stereo not given in full), the Activity result in data set [1], in data set [2] and in data set [4] was “Toxic” each time. Further, the result in data set [3] and in data set [5] was Active.
